Drawing on ChEMBL document CHEMBL1155055, “Novel aminopeptidase N inhibitors derived from 1,3,4-thiadiazole scaffold” (Bioorg Med Chem, 2008), this text covers IC50 and Activity for 22 compounds.

As usually defined, the IC50 is the concentration that gives 50% inhibition. High values mean weaker potency in that assay, low ones greater potency in that assay.

Each structure is given as a SMILES string. The source made the active and inactive calls. No cut-off for these calls is given here.

The target of one test is T1, Aminopeptidase N (Sus scrofa, UniProt P15145).
T1 sequence (P15145 whole entry): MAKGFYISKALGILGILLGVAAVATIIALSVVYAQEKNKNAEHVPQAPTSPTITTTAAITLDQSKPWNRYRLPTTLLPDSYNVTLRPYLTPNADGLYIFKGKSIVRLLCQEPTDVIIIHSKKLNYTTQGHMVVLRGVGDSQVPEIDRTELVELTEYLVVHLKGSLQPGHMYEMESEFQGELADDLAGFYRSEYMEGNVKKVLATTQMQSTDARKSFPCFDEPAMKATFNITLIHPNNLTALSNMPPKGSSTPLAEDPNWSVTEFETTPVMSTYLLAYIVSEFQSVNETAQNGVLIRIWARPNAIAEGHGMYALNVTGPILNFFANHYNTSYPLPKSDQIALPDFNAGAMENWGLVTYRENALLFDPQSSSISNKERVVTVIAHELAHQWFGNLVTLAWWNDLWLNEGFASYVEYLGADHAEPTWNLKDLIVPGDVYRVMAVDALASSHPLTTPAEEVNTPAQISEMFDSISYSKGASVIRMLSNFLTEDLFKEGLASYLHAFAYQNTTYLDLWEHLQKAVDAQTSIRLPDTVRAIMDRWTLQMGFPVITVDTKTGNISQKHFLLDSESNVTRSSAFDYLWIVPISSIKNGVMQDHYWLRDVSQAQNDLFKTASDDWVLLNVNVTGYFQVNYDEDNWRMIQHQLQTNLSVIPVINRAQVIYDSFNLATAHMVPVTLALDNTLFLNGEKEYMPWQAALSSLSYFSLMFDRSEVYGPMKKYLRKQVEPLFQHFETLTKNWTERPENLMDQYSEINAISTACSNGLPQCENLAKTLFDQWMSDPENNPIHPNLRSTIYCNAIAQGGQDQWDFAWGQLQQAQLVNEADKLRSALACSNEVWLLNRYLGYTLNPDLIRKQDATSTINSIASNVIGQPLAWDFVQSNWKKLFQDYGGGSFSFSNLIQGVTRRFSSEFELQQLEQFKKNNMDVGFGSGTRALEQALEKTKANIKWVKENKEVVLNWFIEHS
As to the kind of experiment: Inhibition of pig kidney microsomes aminopeptidase N.

Test [1] addresses 72 kDa type IV collagenase (Homo sapiens, UniProt P08253). Nature of the test: Inhibition of MMP2. The method in brief:
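Gelatinase (MMP-2), substrate and inhibitor in 50 mmol/L sodium borate pH 8.5, 30 min at 37 °C; then 0.03% TNBS added, further 20 min incubation; absorbance read at 450 nm.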

For `COc1ccc(/C=C/C(=O)N[C@H](C)C(=O)Nc2nnc(-c3ccc([N+](=O)[O-])cc3)s2)cc1`, the IC50 at Aminopeptidase N came out at 44.6 µM; in test [1], 297 µM.
As for `CC(C)C[C@H](NC(=O)[C@@H](O)[C@H](N)Cc1ccccc1)C(=O)O` [UBENIMEX], the IC50 in test [1] came out at 9.5 µM.
The compound `C[C@@H](NC(=O)/C=C/c1ccc(O)cc1)C(=O)Nc1nnc(-c2ccc(Br)cc2)s1` returned an IC50 against Aminopeptidase N of 35.3 µM. Besides, the result in test [1] was inactive.
As for `Cc1ccc(-c2nnc(NC(=O)[C@@H](C)NC(=O)/C=C/c3ccccc3)s2)cc1`, the IC50 at Aminopeptidase N is 206 µM. Moreover, the outcome in test [1] was inactive.
For `COc1ccc(-c2nnc(NC(=O)[C@@H](C)NC(=O)/C=C/c3ccc(O)cc3)s2)cc1`, on Aminopeptidase N, the IC50 amounted to 68.8 µM. For the same compound, the outcome in test [1] was inactive.
The matching figures for `COc1ccc(/C=C/C(=O)N[C@H](C)C(=O)Nc2nnc(-c3ccccc3)s2)cc1`: 131 µM and “inactive”.
Consider `C[C@@H](NC(=O)/C=C/c1ccc(O)cc1)C(=O)Nc1nnc(-c2ccc(F)cc2)s1`, for which, on Aminopeptidase N, the IC50 is 115 µM. Also, the outcome in test [1] was inactive.
The matching figures for `C[C@@H](NC(=O)/C=C/c1ccc(O)cc1)C(=O)Nc1nnc(-c2ccc([N+](=O)[O-])cc2)s1`: 54.1 µM and “inactive”.
Taken in the same sequence, the figures for `COc1ccc(/C=C/C(=O)N[C@H](C)C(=O)Nc2nnc(-c3ccc(OC)cc3)s2)cc1` were 78.5 µM and “inactive”.
`COc1ccc(/C=C/C(=O)N[C@H](C)C(=O)Nc2nnc(-c3ccc(C)cc3)s2)cc1` yielded an IC50 on Aminopeptidase N of 141 µM. Moreover, the outcome in test [1] was inactive.
`COc1ccc(/C=C/C(=O)N[C@H](C)C(=O)Nc2nnc(-c3ccc(Cl)cc3)s2)cc1` had an IC50 against Aminopeptidase N of 135 µM. Further, in test [1], the outcome was inactive.
Taken in the same sequence, the figures for `C[C@@H](NC(=O)/C=C/c1ccccc1)C(=O)Nc1nnc(-c2ccc(Br)cc2)s1` were 115 µM and “inactive”.
The compound `COc1ccc(-c2nnc(NC(=O)[C@@H](C)NC(=O)/C=C/c3ccccc3)s2)cc1` came in with a half-maximal inhibitory concentration (IC50) on Aminopeptidase N of 31.4 µM. In test [1], the outcome was inactive.
Compound `Cc1ccc(-c2nnc(NC(=O)[C@@H](C)NC(=O)/C=C/c3ccc(O)cc3)s2)cc1` returned an IC50 on Aminopeptidase N of 127 µM. Moreover, the result in test [1] was inactive.
`COc1ccc(/C=C/C(=O)N[C@H](C)C(=O)Nc2nnc(-c3ccc(F)cc3)s2)cc1` gave an IC50 at Aminopeptidase N of 90.7 µM. In addition, the outcome in test [1] was inactive.
At Aminopeptidase N, `C[C@@H](NC(=O)/C=C/c1ccccc1)C(=O)Nc1nnc(-c2ccc(F)cc2)s1` gave an IC50 of 183 µM. For the same compound, in test [1], the outcome was inactive.
Taken in the same sequence, the figures for `C[C@@H](NC(=O)/C=C/c1ccccc1)C(=O)Nc1nnc(-c2ccc([N+](=O)[O-])cc2)s1` were 84.7 µM and “inactive”.
The matching figures for `C[C@@H](NC(=O)/C=C/c1ccccc1)C(=O)Nc1nnc(-c2ccccc2)s1`: 216 µM and “inactive”.
`C[C@@H](NC(=O)/C=C/c1ccc(O)cc1)C(=O)Nc1nnc(-c2ccccc2)s1` registered an IC50 at Aminopeptidase N of 124 µM. The outcome in test [1] was inactive.
The matching figures for `C[C@@H](NC(=O)/C=C/c1ccc(O)cc1)C(=O)Nc1nnc(-c2ccc(Cl)cc2)s1`: 105 µM and “inactive”.
At Aminopeptidase N, `C[C@@H](NC(=O)/C=C/c1ccccc1)C(=O)Nc1nnc(-c2ccc(Cl)cc2)s1` returned an IC50 of 153 µM. Further, in test [1], the outcome was inactive.
The matching figures for `COc1ccc(/C=C/C(=O)N[C@H](C)C(=O)Nc2nnc(-c3ccc(Br)cc3)s2)cc1`: 108 µM and “inactive”.
